Experimental data of several laboratories.
Protocols differ between the studies behind these lines. Converted amounts (≈) assume the structure as drawn.

| Compound | assay | system | conditions | endpoint | result |
| --- | --- | --- | --- | --- | --- |
| CC(=O)N[C@@H](CCCNC(=N)N)C(=O)N[C@H]1CSSC[C@@H](C(=O)N[C@H](C(N)=O)[C@@H](C)O)NC(=O)[C@H](CCCNC(=N)N)NC(=O)[C@H](Cc2c[nH]cn2)NC(=O)[C@H](C)NC(=O)CNC(=O)[C@H](Cc2c[nH]c3ccccc23)NC(=O)[C@H](CC(=O)O)NC(=O)[C@H](CCC(N)=O)NC(=O)[C@H](Cc2cn(C)c3ccccc23)NC(=O)[C@H](C(C)C)NC1=O | absorbance | water | – | thermodynamic solubility | > 1000 µM |
| CC[C@H](C)[C@H](NC(=O)[C@H](Cc1ccccc1)NC(=O)[C@H](Cc1ccc(O)cc1)NC(=O)[C@@H](CCCCN)NC(=O)[C@@H](N)Cc1ccc(O)cc1)C(=O)N1CCC[C@H]1C(=O)N[C@@H](CC(C)C)C(=O)NCC(=O)N[C@H](CCCCN)C(=O)NCC(=O)N[C@@H](CCC(=O)O)C(=O)N[C@H](C(=O)N[C@@H](CC(N)=O)C(=O)N[C@@H](CC(C)C)[C@@H](O)CC(=O)N[C@H](C(=O)N[C@@H](C)C(=O)N[C@@H](CCC(=O)O)C(=O)N1CCC[C@@H]1C(=O)N[C@@H](CCCCNC(=O)CCC(=O)O[C@H]1CC[C@@]2(C)C(=CC[C@H]3[C@@H]4CC[C@H]([C@H](C)CCCC(C)C)[C@@]4(C)CC[C@@H]32)C1)C(N)=O)C(C)C)C(C)C | – | aqueous buffer | pH 6.5 | thermodynamic solubility | < 1 µg/mL |
| COc1ccc(C2CC(=O)c3c(O)cc(O)cc3O2)cc1O (centres unmarked) | shake flask | aqueous buffer | 24 h, pH 5, 25 °C | thermodynamic solubility | 9.33 µg/mL |
| CC(=O)N[C@@H](CCCNC(=N)N)C(=O)N[C@H]1CSSC[C@@H](C(=O)N[C@H](C(N)=O)[C@@H](C)O)NC(=O)[C@H](CCCNC(=N)N)NC(=O)[C@H](Cc2c[nH]cn2)NC(=O)[C@H](C)NC(=O)CNC(=O)[C@H](Cc2c[nH]c3ccccc23)NC(=O)[C@H](CC(=O)O)NC(=O)[C@H](CCC(N)=O)NC(=O)[C@H](Cc2c[nH]c3ccccc23)NC(=O)[C@H](C(C)C)NC1=O | absorbance | water | – | thermodynamic solubility | > 1000 µM |
| CCCn1nc(C(=O)N2CCCCC2)c2c1CCC(N(C)Cc1ccc(F)cc1)C2 (centres unmarked) | – | PBS | 16 h, pH 7.4 | thermodynamic solubility | 2400 µM |
| CC[C@H](C)[C@H](NC(=O)[C@@H](CCCCN)NC(=O)[C@H](Cc1ccc(O)cc1)NC(=O)[C@@H]1CCCN1C(=O)[C@@H](N)Cc1ccc(O)cc1)C(=O)N1CCC[C@H]1C(=O)N[C@@H](CC(C)C)C(=O)NCC(=O)N[C@H](CCCCN)C(=O)NCC(=O)N[C@@H](CCC(=O)O)C(=O)N[C@H](C(=O)N[C@@H](CC(N)=O)C(=O)N[C@@H](CC(C)C)[C@@H](O)CC(=O)N[C@H](C(=O)N[C@@H](C)C(=O)N[C@@H](CCC(=O)O)C(=O)N1CCC[C@@H]1C(=O)N[C@@H](CCCCNC(=O)CCC(=O)O[C@H]1CC[C@@]2(C)C(=CC[C@H]3[C@@H]4CC[C@H]([C@H](C)CCCC(C)C)[C@@]4(C)CC[C@@H]32)C1)C(N)=O)C(C)C)C(C)C | – | aqueous buffer | pH 6.5 | thermodynamic solubility | > 2440 µg/mL |
| CC(=O)Oc1ccccc1C(=O)O | – | aqueous buffer | 72 h, pH 6.8, 37 °C | thermodynamic solubility | 158000 µg/mL |
| CC(=O)Nc1cc(Nc2cc(NC3CC3)n3ncc(C#N)c3n2)ccc1N(C)[C@H]1CCOC1 | shake flask | PBS | 24 h, pH 7.4, 22 °C | kinetic solubility | 21 µg/mL (≈ 47 µM) |
